{"source": "ChEMBL document CHEMBL1641364", "about": "“Synthesis of truncated analogues of the iNKT cell agonist, α-galactosyl ceramide (KRN7000), and their biological evaluation” (Bioorg Med Chem, 2011)", "type_in_all_cases": "cell-based", "key": {"[1]": {"molecular_target": "T1, Antigen-presenting glycoprotein CD1d (Homo sapiens) (UniProt P15813)", "T1 sequence (whole entry)": "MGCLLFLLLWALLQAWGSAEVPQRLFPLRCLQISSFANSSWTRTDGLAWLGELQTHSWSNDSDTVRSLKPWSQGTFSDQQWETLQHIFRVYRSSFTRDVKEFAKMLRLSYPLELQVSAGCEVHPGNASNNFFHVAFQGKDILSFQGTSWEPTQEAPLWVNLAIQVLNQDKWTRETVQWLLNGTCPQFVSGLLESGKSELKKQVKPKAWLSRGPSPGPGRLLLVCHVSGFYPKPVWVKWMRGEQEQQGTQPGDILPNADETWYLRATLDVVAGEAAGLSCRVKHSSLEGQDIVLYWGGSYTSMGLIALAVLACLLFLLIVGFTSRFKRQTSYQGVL", "assay": "Binding affinity to C1R-hCD1d expressed in human B cells assessed as increase in Th2 cytokine release in mouse iNKT cells upto 100 ng/ml after 36 hrs by ELISA"}, "[2]": {"molecular_target": "T1, Antigen-presenting glycoprotein CD1d (Homo sapiens)", "assay": "Binding affinity to C1R-hCD1d expressed in human B cells assessed as activation of IFN-gamma release in human iNKT cells upto 100 ng/ml after 36 hrs by ELISA", "method_in_brief": "(§1)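 C1R cells expressing human CD1d were pulsed with lipid at a range of concentrations. 5 × 10⁴ pulsed targets were co-cultured with 2 × 10⁴ human iNKT line cells at 37 °C for 36 h. IFN-γ and IL-4 in the harvested supernatants were quantified by ELISA, and IFN-γ/IL-4 and IL-4/IFN-γ ratios were derived from these values.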"}, "[3]": {"molecular_target": "T1, Antigen-presenting glycoprotein CD1d (Homo sapiens)", "assay": "Binding affinity to C1R-hCD1d expressed in human B cells assessed as activation of IL-4 release in human iNKT cells upto 100 ng/ml after 36 hrs by ELISA", "method_in_brief": "as §1"}, "[4]": {"molecular_target": "T1, Antigen-presenting glycoprotein CD1d (Homo sapiens)", "assay": "Binding affinity to C1R-hCD1d expressed in human B cells assessed as increase in Th1 cytokine release in mouse iNKT cells upto 100 ng/ml after 36 hrs by ELISA"}, "[5]": {"molecular_target": "T1, Antigen-presenting glycoprotein CD1d (Homo sapiens)", "assay": "Binding affinity to C1R-hCD1d expressed in human B cells assessed as change in IFN-gamma/IL4 ratio in human iNKT cells upto 100 ng/ml after 36 hrs by ELISA", "method_in_brief": "as §1"}, "[6]": {"molecular_target": "T1, Antigen-presenting glycoprotein CD1d (Homo sapiens)", "assay": "Binding affinity to C1R-hCD1d expressed in human B cells assessed as increase in IFN-gamma/IL4 ratio in mouse iNKT cells upto 100 ng/ml after 36 hrs by ELISA"}}, "note": "The source made the active and inactive calls. No cut-off for these calls is given here."}
{"smiles": "CCCCCCCCCCCCCCCCCCCCCCCCCC(=O)N[C@@H](CO[C@H]1O[C@H](CO)[C@H](O)[C@H](O)[C@H]1O)[C@H](O)[C@H](O)CCCCCCCC", "values": [{"measurement": "Activity", "setting": "[1]", "result": "Active"}, {"measurement": "Activity", "setting": "[2]", "result": "Active"}, {"measurement": "Activity", "setting": "[3]", "result": "Active"}, {"measurement": "Activity", "setting": "[4]", "result": "Active"}, {"measurement": "Activity", "setting": "[5]", "result": "inactive"}, {"measurement": "Activity", "setting": "[6]", "result": "Active"}]}
{"smiles": "CCCCC/C=C\\C/C=C\\CCCCCCCCCC(=O)N[C@@H](CO[C@H]1O[C@H](CO)[C@H](O)[C@H](O)[C@H]1O)[C@H](O)[C@H](O)CCCCCCCCCCCCCC", "values": [{"measurement": "Activity", "setting": "[1]", "result": "Active"}, {"measurement": "Activity", "setting": "[4]", "result": "Active"}, {"measurement": "Activity", "setting": "[5]", "result": "inactive"}, {"measurement": "Activity", "setting": "[6]", "result": "Active"}]}
{"smiles": "CCCCCCCCCCCCCCCCCCCCCCCCCC(=O)N[C@@H](CO[C@H]1O[C@H](CO)[C@H](O)[C@H](O)[C@H]1O)[C@H](O)[C@H](O)CCCCCCCCCCC", "values": [{"measurement": "Activity", "setting": "[1]", "result": "Active"}, {"measurement": "Activity", "setting": "[2]", "result": "Active"}, {"measurement": "Activity", "setting": "[3]", "result": "Active"}, {"measurement": "Activity", "setting": "[4]", "result": "Active"}, {"measurement": "Activity", "setting": "[5]", "result": "inactive"}, {"measurement": "Activity", "setting": "[6]", "result": "Active"}]}
{"smiles": "CCCCCCCCCCCCCCCCCCCCCCCCCC(=O)N[C@@H](CO[C@H]1O[C@H](CO)[C@H](O)[C@H](O)[C@H]1O)[C@H](O)[C@H](O)CCCCCCCCCCCCCC", "values": [{"measurement": "Activity", "setting": "[2]", "result": "Active"}, {"measurement": "Activity", "setting": "[3]", "result": "Active"}, {"measurement": "Activity", "setting": "[4]", "result": "Active"}, {"measurement": "Activity", "setting": "[5]", "result": "inactive"}, {"measurement": "Activity", "setting": "[6]", "result": "Active"}]}
{"smiles": "CCCCCCCCCCCCCCCCCCCCCCCCCC(=O)N[C@@H](CO[C@H]1O[C@H](CO)[C@H](O)[C@H](O)[C@H]1O)[C@H](O)[C@H](O)CCCCC", "values": [{"measurement": "Activity", "setting": "[1]", "result": "Active"}, {"measurement": "Activity", "setting": "[2]", "result": "Active"}, {"measurement": "Activity", "setting": "[3]", "result": "Active"}, {"measurement": "Activity", "setting": "[4]", "result": "Active"}, {"measurement": "Activity", "setting": "[5]", "result": "inactive"}, {"measurement": "Activity", "setting": "[6]", "result": "Active"}]}
